Screening data (PubChem BioAssay)
Sampled rows, rich in hits. Any-hit rate of the full collection: about 3.5%.
MrgX1 ag: agonists of human MrgX1 receptor, primary screen, HEK293 cells, Fluo-4 calcium flux | B-score at 10 µM | Fluo-4 calcium fluorescence, agonist mode; hits give high values | AID 588627, 2011 | Mas-related G-protein coupled receptor member X1 (Homo sapiens), Q96LB2 | 310,000 compounds, 0.44% hits;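 active = calcium response B-score plate-corrected fluorescence ratio at least 3 library SD, with starting fluorescence B-score inside 5 SD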
Target sequence (Q96LB2 whole entry, looked up): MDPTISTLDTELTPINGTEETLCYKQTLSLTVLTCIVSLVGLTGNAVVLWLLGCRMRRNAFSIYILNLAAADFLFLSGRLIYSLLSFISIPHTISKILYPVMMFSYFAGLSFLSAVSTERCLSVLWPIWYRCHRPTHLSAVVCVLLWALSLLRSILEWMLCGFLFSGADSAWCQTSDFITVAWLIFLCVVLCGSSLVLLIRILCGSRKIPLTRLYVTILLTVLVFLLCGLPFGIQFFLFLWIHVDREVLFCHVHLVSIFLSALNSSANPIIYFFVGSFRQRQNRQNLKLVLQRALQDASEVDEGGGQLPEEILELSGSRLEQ
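Material: HEK293 cells stably expressing human MrgX1 receptor | Quantity: 15,000 cells per well | Times: Cells plated overnight, dye loaded 0.5 h 37 °C, 0.5 h room temperature | Measured by: Kinetic Fluo-4 NW fluorescence of intracellular calcium | Control set: Positive and negative controls per plate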
RGS4 inh: RGS4 inhibitors, primary screen, cell-based, HEK293 M3R inducible RGS4, calcium flux | AID 463165, 2010 | B-score at 10 µM | Fluo-4 calcium flux; hits give high values; triggered by carbachol at its EC20 | 310,000 compounds, 0.45% hits | Regulator of G-protein signaling 4 (Homo sapiens), P49798;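 active = B-score, a plate-corrected calcium signal, over three deviations above library mean, with baseline fluorescence within five deviations of library mean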;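 note: RGS4 expression induced by doxycycline in cells with stable M3 receptor; B-score is computed from the integrated fluorescence ratio over baseline after carbachol; higher B-score means a larger calcium signal and so more RGS4 inhibition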
Target sequence (P49798 whole entry, looked up): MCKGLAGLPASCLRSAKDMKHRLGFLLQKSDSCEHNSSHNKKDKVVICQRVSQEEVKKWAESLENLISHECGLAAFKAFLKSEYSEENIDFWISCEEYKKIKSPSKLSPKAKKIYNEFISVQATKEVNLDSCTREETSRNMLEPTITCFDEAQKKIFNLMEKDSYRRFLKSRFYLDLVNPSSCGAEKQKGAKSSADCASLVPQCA
MrgX1 antag: antagonists of human MrgX1 receptor, primary screen, HEK293 cells, Fluo-4 calcium flux; BAM8-22 antagonism; hits give low values; B-score at 10 µM; Mas-related G-protein coupled receptor member X1 (Homo sapiens), Q96LB2; 310,000 compounds, 1.3% hits;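 active = calcium-response B-score plate-corrected more than 3 library SD below zero, starting fluorescence within 5 deviations, no agonist response on first addition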;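 note: peak minus trough fluorescence over baseline after final BAM8-22 challenge near maximal dose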
RGS4 act: RGS4 potentiators or activators, primary screen, cell-based, HEK293 M3R inducible RGS4, calcium flux. carbachol calcium flux Fluo4; hits give low values. AID 463111, 2010. 310,000 compounds, 0.92% hits. B-score at 10 µM;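 active = B-score of the integrated calcium signal more than 4 SD below the library mean, with starting fluorescence not abnormally high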;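 note: negative B-score means reduced calcium response which marks RGS4 activation or potentiation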
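Detection: kinetic calcium fluorescence imaging with Fluo4-AM dye, 2 µM / Material: HEK293 cells with stable M3R and inducible RGS4 / Schedule: recording 10 s baseline at 1 Hz, 100 s post-agonist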
MrgX1 PAM: positive allosteric modulators of MrgX1, primary screen, HEK293 cells, Fluo-4 calcium flux. FDSS; hits give high values. Mas-related G-protein coupled receptor member X1 (Homo sapiens), Q96LB2. AID 588675, 2011. B-score at 10 µM. 310,000 compounds, 0.63% hits;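 active = plate-corrected calcium response at least 3 library SD above typical, normal starting fluorescence, not activating the receptor alone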;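 note: compound read alongside a low EC10 to EC30 dose of BAM8-22 agonist; peak minus trough fluorescence over baseline measured at the second addition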
RGS4 activ val: reduced carbachol calcium response, RGS4-induced M3R cells, confirmation, RGS4 activator project, cell-based, HEK293 M3R/RGS4 inducible, calcium flux, duplicate; shares compounds with RGS4 act; carbachol calcium flux Fluo4; inhibition, % at 10 µM; 1,100 compounds, 89% hits; AID 602282, 2012;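 active = inhibition above 3 SD of the buffer control wells, cut at about 41% in these data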;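 note: signal is the integrated peak-minus-minimum Fluo4 fluorescence over baseline ratio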
M3R Ca counter: RGS4 activator counter-screen hit in non-induced cells; shares compounds with RGS4 act; AID 602283; HEK293 M3R non-induced RGS4, Fluo4 calcium flux; after carbachol challenge at its EC90; inhibition, % at 10 µM; 1,100 compounds, 82% hits;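 active = inhibition exceeding 3 SD of buffer-only control wells, cut at about 26% in these data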;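 note: percent drop in integrated peak-minus-baseline over baseline Fluo4 ratio after carbachol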
Large screens that a line does not name were inactive (follow-up assays come after a bar, where shown); ! = not active in a repeat.

Cc1ccc(C(=O)N(CCc2ccccc2)Cc2ccccc2)cc1S(=O)(=O)N1CCCCC1	RGS4 act -8.51 | RGS4 activ val 91.0 | M3R Ca counter 49.8
N#CC1=C(N)OC2=C(C(=O)CC(c3ccccc3)C2)C1c1ccc2c(c1)OCO2 (configuration not stated)	RGS4 act -8.2 | RGS4 activ val 91.5 | M3R Ca counter 67.8
C/C(O)=c1/ccc2cccc3nc(C)nc1c23	RGS4 act -8.3 | RGS4 activ val 74 | M3R Ca counter 69
Clc1ccc(Nc2ccc(NCc3ccccc3)nn2)cc1	RGS4 act -7.57 | RGS4 activ val inactive | M3R Ca counter inactive
CCCOc1ccc(C(O)(CCC)CCN2CCCCC2)cc1 (configuration not stated)	RGS4 act -8.34 | RGS4 activ val 87.5 | M3R Ca counter 35.8
CCCn1c2ccc(C)cc2c2nnc(SCCN3CCCCC3)nc21	RGS4 act -8.94 (no result: MrgX1 ag, MrgX1 antag, MrgX1 PAM) | RGS4 activ val 79.0 | M3R Ca counter 83.8
Cc1ccccc1-n1c2nc(=O)n(C)c(=O)c-2cc2ccccc21	none
CCOc1cnc(-c2c(-c3c(Cl)cccc3Cl)noc2C)o1	RGS4 act -8.54 | RGS4 activ val 90.0 | M3R Ca counter 61.3
NC(=O)NC(=O)COC(=O)CC12CC3CC(CC(C3)C1)C2	none
CCCc1cc(=O)oc2cc(C)cc(OC(C)C(=O)N[C@@H](Cc3c[nH]c4ccccc34)C(=O)O)c12 (some centres not stated)	RGS4 act -14 | RGS4 activ val inactive | M3R Ca counter inactive
COc1ccc(C(=O)N=c2sc3c(C)ccc(OC)c3n2C)cc1OC	RGS4 act -7.72 | RGS4 activ val 86.5 | M3R Ca counter 50.3
CCc1ccc(/C([O-])=C(/C(=S)NCCN2CCOCC2)[n+]2ccccc2)cc1	none
c1ccc2c(c1)[nH]c1c(N3CCN(C4CCCCC4)CC3)ncnc12	RGS4 act -7.8 | RGS4 activ val 64 | M3R Ca counter 84
CCOC(=O)N1CCC(N2CCCC(C(=O)c3cc(C)c(OC)c(C)c3)C2)CC1 (configuration not stated)	RGS4 act -8.1 | RGS4 activ val 79 | M3R Ca counter 35
CCCCn1c(N)c(N(CC)C(=O)c2ccc([N+](=O)[O-])c(C)c2)c(=O)[nH]c1=O	none
Cc1ccc(NC(=O)c2cnc(N3CCN(c4ccccn4)CC3)c3ccccc23)c(Br)c1	RGS4 act -11.1 | RGS4 activ val 91.0 | M3R Ca counter 75.8
O=C(CN1CCc2ccccc21)NN1CC(=O)N(c2ccc(Cl)cc2)CC1=O	none
CCOC(=O)C1=C(C)N=C2SC(C)C(=O)N2C1c1cccc(F)c1 (configuration not stated)	RGS4 act -8.11 | RGS4 activ val inactive | M3R Ca counter inactive
COc1ccc(CN(CC(=O)NCc2ccc(F)cc2)C(=O)CCC(=O)Nc2nccs2)cc1	none
COc1ccc(OC)c2sc(N(CCCN(C)C)C(=O)CCS(=O)(=O)c3ccccc3)nc12	MrgX1 antag -7.58, RGS4 act -12.7 | RGS4 activ val 83.5 | M3R Ca counter 57.8
CC(C)Oc1cccc(C(=O)NC(=S)Nc2ccc(N3CCN(C)CC3)cc2)c1	RGS4 act -10.5 | RGS4 activ val 92.0 | M3R Ca counter 92.8
COc1cc(C2C3=C(CCCC3=O)Nc3[nH]n(-c4ccccc4)c(=O)c32)ccc1O (configuration not stated)	none (no result: RGS4 inh, RGS4 act)
Cc1cc2c(s1)Nc1ccccc1N=C2N1CCN(C)CC1	RGS4 act -9.54 | RGS4 activ val 91.0 | M3R Ca counter 84.8
COc1cccc(CN2CCCC(C(=O)Nc3ccc(-c4cscn4)cc3)C2)c1 (configuration not stated)	RGS4 act -9.93 | RGS4 activ val 91.5 | M3R Ca counter 62.3
Cc1cccc(-n2ncc3c(NCc4ccccc4)ncnc32)c1	none
CN(C)c1ccc(/C=N/n2c(-c3ccccc3Br)n[nH]c2=S)cc1	RGS4 act -12 | RGS4 activ val 94 | M3R Ca counter 94
CC(=O)c1ccc(N(CC(=O)NC2CCCCC2)C(=O)CNC(=O)c2cccs2)cc1	none
Cc1cc(O)c(C(C[N+](=O)[O-])c2ccc(Cl)cc2Cl)c(=O)o1 (configuration not stated)	none
CCOC(=O)c1[nH]c2ccc(Br)cc2c1NC(=O)CCN1CCCC(C)(C)C1	RGS4 act -14.4 | RGS4 activ val 93.5 | M3R Ca counter 73.8
O=C(NC1CCN(Cc2ccccc2)CC1)C1COc2ccccc2O1 (configuration not stated)	RGS4 act -8.5 | RGS4 activ val 92 | M3R Ca counter 87
CCN(C(=O)COc1ncnc2scc(-c3ccc(F)cc3)c12)C1CCS(=O)(=O)C1 (configuration not stated)	none
CC(C)NCC(O)c1ccc2ccccc2c1 (configuration not stated)	none (no result: RGS4 inh, RGS4 act)
O=[N+]([O-])c1ccc(NC(=S)NCC(c2cccnc2)N2CCOCC2)cc1 (configuration not stated)	none
O=C1CNC(=S)N1c1nc2ccccc2s1	none
Cc1cccc(C)c1NC(=O)C1CCCN1C(=O)NCc1ccccc1 (configuration not stated)	none
CC(C)CN1C(=O)c2ccc(C(=O)Nc3ccccc3C(=O)O)cc2C1=O	none
CC(=O)NC(=O)c1cnn(-c2ccccc2)c1N	RGS4 act -8.8 | RGS4 activ val inactive | M3R Ca counter inactive
O=C(NCCCN1CCCCC1)C1CCC(CNS(=O)(=O)c2cccc3nsnc23)CC1 (configuration not stated)	none
Cc1cc(C)cc(NC(=S)Nc2ccc(Cl)c(Cl)c2)c1	none
c1ccc(-c2nc(N3CCCCCC3)nc(-n3ccnc3)n2)cc1	RGS4 act -8.7 | RGS4 activ val 92 | M3R Ca counter 61
CC(C)CNCC(=O)N1c2ccccc2Sc2ccccc21	RGS4 act -8 | RGS4 activ val 86 | M3R Ca counter 50
OC(CNCc1ccc(Cl)cc1)(c1ccccc1)c1ccc(F)cc1 (configuration not stated)	RGS4 act -9.37 | RGS4 activ val 94.0 | M3R Ca counter 85.8
CCOC(=O)C1(Cc2cccc(Cl)c2)CCCN(C(=O)C(C)(C)C)C1 (configuration not stated)	none
C=CCNC(=S)NNC(=O)c1ccc(OCCC)cc1	none
CC(C(=O)Nc1ccc(F)c(F)c1F)N(C)CCOc1ccccc1 (configuration not stated)	none
CCOc1cc(CNn2nnnc2N)cc(Cl)c1OCC(=O)NC(C)(C)C	none
CC1(c2ccc(OC(F)F)cc2)NC(=O)N(CC(=O)Nc2ccc3[nH]c(=O)[nH]c3c2)C1=O (configuration not stated)	none
Cc1nc(N2CCN(c3ccccn3)CC2)c2c(C)c(C(=O)Nc3ccc(F)cc3F)sc2n1	RGS4 act -8.96 | RGS4 activ val 80.5 | M3R Ca counter 26.8
COCCNCC(=O)N1c2ccccc2Sc2ccccc21	RGS4 act -9.5 | RGS4 activ val 94 | M3R Ca counter 41
